Shown are actives, neighbours in structure and some others; about 5.1% of the full set was active somewhere.
NF-kB neuron act: activators of NF-kB expression in neurons, primary screen, cell-based, HTS | human neuronal cells, NF-kB reporter expression; active compounds read high | fold change at 12.5 µM | hit rate 1.6% among 190,000 | AID 1239, 2008; in the data active means fold change above about 3.3
STAT1 blocker: STAT1 signaling inhibitors, primary screen, cell-based, HTS, luciferase reporter. NIH 3T3 STAT1-luciferase reporter, IFN-gamma, luminescence. inhibition, % at 5.5 µM. hit rate 0.35% among 200,000. AID 920, 2007;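 active means inhibition above a set limit, the mean inhibition across all tested compounds plus 3 SD, cut at about 34% in these data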
APP 5'UTR act: activators of APP 5'UTR luciferase reporter, primary screen, SH-SY5Y cells; activation, % at 2 µM; SH-SY5Y APP 5'UTR luciferase reporter, luminescence; zero percent = DMSO vehicle wells; AID 1276, 2008; hit rate 1% among 190,000;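 active means activation above a set limit, based on mean plus 3 SD of controls, cut at about 140% in these data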
STAT3 inh: IL-6 driven STAT3 reporter inhibitors, primary screen, U3A cells, luciferase, luminescence, MLSCN library. IL-6 STAT3-luciferase reporter; host cell line lacks STAT1. inhibition, % at 5.5 µM. hit rate 0.89% among 190,000. AID 862, 2007;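 active means inhibition above the mean inhibition across all screened compounds plus 3 SD, cut at about 44% in these data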
STAT1 act-1: STAT1 signaling activators, primary screen, cell-based, HTS, luciferase reporter; activation (% of control), % at 5.5 µM; NIH 3T3 STAT1-luciferase reporter, IFN-gamma, luminescence; 100% = IFN-gamma alone, no compound; hit rate 2.6% among 200,000; AID 932, 2007;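 active means activation above the screen-wide mean activation plus 3 SD, cut at about 130% in these data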
STAT3 act-1: IL-6 driven STAT3 reporter potentiators, primary screen, U3A cells, luciferase, luminescence, MLSCN library. IL-6 STAT3-luciferase reporter; 100% = signal with IL-6 EC80 alone. activation (% of control), % at 5.6 µM. hit rate 0.91% among 190,000. AID 871, 2007;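 active means activation above the screen-wide mean of compound activation plus 3 SD, cut at about 130% in these data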
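Test system: Human STAT1-deficient U3A cells with stable STAT3-luciferase reporter | Also added: Interleukin-6, 33 ng/mL | Timing: Compound pre-incubation 1 h before IL-6, then 6 h stimulation at 37 °C | Technique: Luciferase reporter luminescence | Read-out: Percent of IL-6-only median luminescence | Benchmarks: IL-6-only wells as 100% reference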
STAT3 act-2: STAT3 reporter potentiators, retest of hits, confirmation, U3A cells, luciferase, luminescence; shares compounds with STAT3 act-1; IL-6 potentiation; U3A cells lack STAT1; 100 means same as IL-6 alone; potentiation (% of control), % at 5.7 µM; hit rate 64% among 1,200; AID 1267, 2008;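 active means percent activation of the STAT3 luciferase reporter above a set limit taken from the earlier primary screen, cut at about 130% in these data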
NFkB act STAT3ct: NF-kB reporter activators in human cells, counter-screen for STAT3 activator project. shares compounds with STAT3 act-1. NF-kappaB reporter activation. activation (% of control), % at 5.7 µM. hit rate 11% among 1,200. AID 1309, 2008; in the data active means activation above about 120%;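 further: reporter induced by TNF-alpha stimulation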
STAT1 act-2: STAT1 reporter activators, IFN-gamma induced, counter-screen for STAT3 activator project, cell-based, NIH 3T3, luciferase luminescence; shares compounds with STAT3 act-1; NIH 3T3 STAT1-luciferase reporter; activation (% of control), % at 5.7 µM; hit rate 13% among 1,200;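 active means activation above the solvent-only control well mean plus 3 SD, set per screening run, cut at about 120% in these data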
Hits are given with their value; i = inactive; nt = no result given; ! = not active in a repeat.

SMILES	NF-kB neuron act	STAT1 blocker	APP 5'UTR act	STAT3 inh	STAT1 act-1	STAT3 act-1	STAT3 act-2	NFkB act STAT3ct	STAT1 act-2
O=C(O)CCCCCN1C(=O)C(O)=C(C(=O)/C=C/c2ccccc2)C1c1ccccc1[N+](=O)[O-] (stereo unspecified)	i	i	i	i	i	140	145	i	i
COCCCNC(=O)c1cccn2c(=O)c3cc4ccccc4cc3nc12	i	i	i	i	i	i	nt	nt	nt
COc1ccc2nc(C)cc(SCC(=O)O)c2c1	i	i	i	i	i	139.6!	i	i	i
O=C1C2=C(Nc3ccccc3SC2c2ccco2)c2ccccc21 (stereo unspecified)	i	i	i	i	i	137	i	i	i
Cc1ccc(O)c(-c2cc(-c3cccc(Br)c3)n[nH]2)c1	i	i	i	i	i	i	nt	nt	nt
CS(=O)(=O)N1N=C(c2cccs2)CC1c1ccc(Cl)o1 (stereo unspecified)	i	i	i	i	i	i	nt	nt	nt
Brc1ccc(-c2csc(N/N=C/c3ccco3)n2)cc1	i	i	i	i	i	i	nt	nt	nt
CCc1cc2c(NCCC(=O)O)nc(C)nc2s1	i	i	i	i	i	158	140	i	i
Cc1nc2cc(NC(=O)NCc3ccc4c(c3)OCO4)ccc2o1	i	i	i	i	i	i	nt	nt	nt
NC(=O)C1CCN(C(=O)COc2ccc(S(=O)(=O)NCc3ccccc3)cc2Cl)CC1	i	i	i	i	i	i	nt	nt	nt
CC1=C(C(=O)OCC2CCCO2)C(c2coc3ccccc3c2=O)C2=C(CCCC2=O)N1 (stereo unspecified)	i	i	i	i	i	143	161	i	i
CC(=O)c1sc(NC(=O)C=C(C)C)nc1C	i	i	i	i	i	i	nt	nt	nt
O=C1NC(c2cccs2)Nc2sc3c(c21)CCCC3 (stereo unspecified)	i	i	i	i	i	143	139	125	i
Cc1[nH]n2c(=O)c3c(nc2c1-c1ccc(Cl)cc1)CCC3	i	i	i	i	i	i	nt	nt	nt
O=C(Cc1c[nH]c2ccccc12)OCC(=O)c1ccccc1	i	i	i	i	i	136	i	i	i
O=C(CC(Nc1cccc(Cl)c1Cl)C(=O)O)c1ccccc1 (stereo unspecified)	i	i	i	i	i	140	149	i	i
OCC1CCCN1C(=S)Nc1ccccc1 (stereo unspecified)	i	i	i	i	i	i	nt	nt	nt
O=C(CCSCCC(=O)Nc1c(F)c(F)c(F)c(F)c1F)Nc1c(F)c(F)c(F)c(F)c1F	i	i	i	i	i	i	nt	nt	nt
CCOC(=O)C1=C(C)NC2=C(C(=O)CCC2)C1c1coc2ccccc2c1=O (stereo unspecified)	i	i	i	i	i	145	150	i	i
Fc1ccc(-c2ncc3ccccn23)cc1	i	i	i	i	i	i	nt	nt	nt
CCn1nnnc1SCC(=O)c1ccc2c(c1)OCCO2	i	i	i	i	i	i	nt	nt	nt
Cc1ccc(C)c(S(=O)(=O)Nc2cc(SCC(=O)O)c(O)c3ccccc23)c1	i	i	i	i	i	143	146	i	i
COc1ccc(-c2csc(N3C(=O)C4C5c6ccccc6C(c6ccccc65)[C@@H]4C3=O)n2)cc1 (stereo partly specified)	i	i	i	i	i	i	nt	nt	nt
COc1ccc(CC(=O)N2CCN=C2SCc2cccc([N+](=O)[O-])c2)cc1	i	i	i	i	i	i	nt	nt	nt
O=C1C2CC=C(Cl)CC2C(=O)N1CCc1c[nH]c2ccccc12 (stereo unspecified)	i	i	i	i	i	141	149	i	i
SMILES	NF-kB neuron act	STAT1 blocker	APP 5'UTR act	STAT3 inh	STAT1 act-1	STAT3 act-1	STAT3 act-2	NFkB act STAT3ct	STAT1 act-2
Cc1ccc(OCC(=O)Nc2ccc(N3CCN(C(=O)c4ccco4)CC3)cc2)cc1C	i	i	i	i	i	i	nt	nt	nt
COc1ccc(C(C[N+](=O)[O-])c2c(C)[nH]c3ccccc23)cc1OC (stereo unspecified)	i	i	i	i	i	138	i	i	i
CCSC1=NC2(CCCCC2)Nc2sc3c(c21)CCCC3	i	i	i	i	i	i	nt	nt	nt
CCNc1sc(C(=O)c2cccs2)c(N)c1-c1nc2ccccc2s1	i	i	i	i	i	i	nt	nt	nt
COc1ccc(COc2cc(-c3cccc(OC)c3)nc3ccc(NC(=O)c4ccc(N(C)C)cc4)cc23)cc1	i	i	i	i	i	136	i	i	i
FC(F)(F)c1cc(Cl)c2nc(-c3ccccc3)cn2c1	11	i	164	i	i	158	173	140	202
CCN(CC)S(=O)(=O)c1cccc(-c2nnc(SCc3nc4ccccc4s3)o2)c1	i	i	i	i	i	139.2	i	i	i
CCC1CCCCN1C(=O)Nc1cc(Cl)ccc1OC (stereo unspecified)	i	i	i	i	i	i	nt	nt	nt
Cc1ccccc1/C=N/Nc1nc2ccccc2[nH]1	i	i	i	i	i	i	nt	nt	nt
O=C(NC(=S)Nc1nc(-c2ccccc2)cs1)c1cccs1	i	i	i	i	i	142	147	i	i
CC(=O)Nc1ccc2nc(SCC(=O)Nc3ccc(N4CCOCC4)c(Cl)c3)sc2c1	i	i	i	i	i	i	nt	nt	nt
O=C(CCCNc1ccccc1)N/N=C/c1cccs1	i	i	i	i	i	i	nt	nt	nt
Cc1ccccc1OCC(=O)Nc1cccc2nsnc12	i	i	i	i	i	149.9	i	i	i
O=C(CN1CCCC1)Nc1ccc(-c2nc3cc(NC(=O)CN4CCCC4)ccc3o2)cc1	i	i	i	i	i	150	138	130	161
C/C(=N\Nc1ccc(Cl)cc1)c1ccccn1	i	i	i	i	i	139.3	140.5	122.5	147.5
COc1ccccc1/C=C(/CC(=O)NCc1ccc(F)cc1)c1nc2ccccc2s1	i	i	i	i	i	136	i	i	i
COc1ccc(NC(=O)C(OC)c2ccccc2)cc1Cl (stereo unspecified)	i	i	i	i	i	i	nt	nt	nt
CC(=O)n1cc(C2C(=O)CCCC2=O)c2ccccc21	i	i	i	i	i	140.1	i	i	i
CCCC(=O)Nc1nc(C)c(-c2csc(Nc3ccc(Cl)cc3)n2)s1	i	i	i	i	i	177.5	162.5	i	i
Nc1cc(C(F)(F)F)ccc1-n1cccc1	i	i	i	i	i	i	nt	nt	nt

Source: PubChem BioAssay
